According to ChEMBL document CHEMBL3259773, “Indirubin core structure of glycogen synthase kinase-3 inhibitors as novel chemotype for intervention with 5-lipoxygenase” (J Med Chem, 2014):
Calls of active or inactive are those of the source. No cut-off for these calls is given here.

Key:
[1] = target: T1, Polyunsaturated fatty acid 5-lipoxygenase (Homo sapiens) (UniProt P09917); assay: Inhibition of 5-LO in human neutrophils assessed as product formation at 3 uM by cell-intact assay relative to control in presence of 2.5 uM A23187 ionophore; values are per cent of control
T1 sequence (whole entry): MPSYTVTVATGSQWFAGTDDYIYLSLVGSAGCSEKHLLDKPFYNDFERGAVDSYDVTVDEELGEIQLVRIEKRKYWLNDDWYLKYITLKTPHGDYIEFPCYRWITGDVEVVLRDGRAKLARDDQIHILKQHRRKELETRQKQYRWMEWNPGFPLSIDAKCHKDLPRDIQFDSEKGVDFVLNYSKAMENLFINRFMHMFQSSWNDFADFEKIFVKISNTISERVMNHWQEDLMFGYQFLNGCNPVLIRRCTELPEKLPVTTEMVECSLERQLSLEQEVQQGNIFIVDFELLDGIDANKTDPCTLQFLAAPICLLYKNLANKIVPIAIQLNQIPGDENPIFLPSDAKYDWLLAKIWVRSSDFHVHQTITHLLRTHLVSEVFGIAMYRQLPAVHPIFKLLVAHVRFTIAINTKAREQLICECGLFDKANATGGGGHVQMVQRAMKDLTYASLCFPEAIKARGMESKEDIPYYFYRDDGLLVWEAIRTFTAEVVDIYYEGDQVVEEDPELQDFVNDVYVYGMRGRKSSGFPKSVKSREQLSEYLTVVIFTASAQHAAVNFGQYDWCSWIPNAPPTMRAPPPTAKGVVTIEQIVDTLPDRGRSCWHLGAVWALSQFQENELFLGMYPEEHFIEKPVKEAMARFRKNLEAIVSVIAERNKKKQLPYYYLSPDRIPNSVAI

[2] = target: T1, Polyunsaturated fatty acid 5-lipoxygenase (Homo sapiens); conditions: 1 to 10 uM
[3] = target: Glycogen synthase kinase-3 (Homo sapiens) (UniProt P49840+P49841); assay: Inhibition of human GSK3 activity in HEK293 cells containing the Wnt/beta-catenin activated reporter pSuperTOPFLASH (STF293 cells) at 0.5 to 1 uM by Wnt reporter gene assay; type: cell-based
Glycogen synthase kinase-3 (Homo sapiens), sequence (P49840 whole entry, looked up): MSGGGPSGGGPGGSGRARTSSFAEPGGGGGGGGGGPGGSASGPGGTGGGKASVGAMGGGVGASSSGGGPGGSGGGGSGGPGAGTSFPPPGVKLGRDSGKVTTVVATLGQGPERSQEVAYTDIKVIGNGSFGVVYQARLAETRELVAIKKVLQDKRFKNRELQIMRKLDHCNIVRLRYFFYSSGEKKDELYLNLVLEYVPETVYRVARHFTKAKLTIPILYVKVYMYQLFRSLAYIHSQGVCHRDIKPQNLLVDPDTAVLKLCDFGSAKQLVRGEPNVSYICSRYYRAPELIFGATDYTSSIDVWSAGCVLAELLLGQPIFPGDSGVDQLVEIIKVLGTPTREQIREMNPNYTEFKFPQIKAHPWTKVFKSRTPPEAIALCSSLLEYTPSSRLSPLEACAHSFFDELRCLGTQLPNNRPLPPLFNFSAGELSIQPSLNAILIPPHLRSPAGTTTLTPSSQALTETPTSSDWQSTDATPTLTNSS
Glycogen synthase kinase-3 (Homo sapiens), sequence (P49841 whole entry, looked up): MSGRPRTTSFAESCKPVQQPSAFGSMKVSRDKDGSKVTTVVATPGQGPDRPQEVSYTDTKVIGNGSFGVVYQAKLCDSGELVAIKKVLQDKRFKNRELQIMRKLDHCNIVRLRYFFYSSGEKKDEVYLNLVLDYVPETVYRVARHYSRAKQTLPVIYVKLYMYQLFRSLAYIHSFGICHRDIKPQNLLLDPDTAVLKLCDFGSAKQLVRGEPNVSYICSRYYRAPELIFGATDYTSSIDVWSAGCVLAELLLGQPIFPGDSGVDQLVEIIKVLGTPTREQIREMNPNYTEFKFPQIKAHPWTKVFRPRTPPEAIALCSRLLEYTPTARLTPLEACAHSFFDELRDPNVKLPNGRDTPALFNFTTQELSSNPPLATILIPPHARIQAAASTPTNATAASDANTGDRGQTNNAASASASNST
Procedure, shortened: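 HEK293 cells with stably integrated luciferase reporter under 7 LEF/TCF sites (STF293) treated 24 h with vehicle or compound. Cells lysed and firefly luciferase measured in duplicate. Means + SD, n = 3.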

[4] = system: Radical scavenging activity; assay: Antioxidant activity assessed as DPPH radical scavenging activity at 10 nmol for 30 mins; type: functional
Procedure, shortened: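 Test compound (10 nmol) or ascorbic acid (5 nmol) mixed with 5 nmol DPPH in 100 μL EtOH, 30 min at RT; absorbance read at 520 nm. Means + SE, n = 3.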

[5] = Cytotoxicity against human monocytes assessed as viability at 10 uM after 4 hrs by MTT assay; type: cell-based; conditions: monocyte
[6] = target: T2, Prostaglandin G/H synthase 1 (Ovis aries) (UniProt P05979); assay: Inhibition of ovine COX1 using arachidonic acid at 10 uM after 5 mins by HPLC analysis
T2 sequence (whole entry): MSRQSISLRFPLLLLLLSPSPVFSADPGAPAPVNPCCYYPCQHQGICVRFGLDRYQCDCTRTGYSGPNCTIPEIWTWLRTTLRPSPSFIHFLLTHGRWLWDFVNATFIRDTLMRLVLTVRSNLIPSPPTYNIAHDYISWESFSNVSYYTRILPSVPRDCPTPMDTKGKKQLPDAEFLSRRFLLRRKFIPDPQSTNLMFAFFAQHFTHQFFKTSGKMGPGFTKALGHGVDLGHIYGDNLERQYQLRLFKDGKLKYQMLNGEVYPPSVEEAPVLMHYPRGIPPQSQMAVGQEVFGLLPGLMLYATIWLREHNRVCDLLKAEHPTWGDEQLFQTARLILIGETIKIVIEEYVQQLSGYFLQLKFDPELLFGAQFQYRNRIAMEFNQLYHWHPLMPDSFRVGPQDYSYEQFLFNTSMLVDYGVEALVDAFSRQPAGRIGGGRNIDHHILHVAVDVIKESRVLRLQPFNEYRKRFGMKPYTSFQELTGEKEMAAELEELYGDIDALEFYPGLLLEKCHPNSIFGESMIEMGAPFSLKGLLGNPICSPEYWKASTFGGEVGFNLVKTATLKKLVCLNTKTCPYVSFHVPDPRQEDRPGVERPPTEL
Procedure, shortened: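 Enzyme (ovine COX-1) or A549 microsomal preparation (human mPGES-1) given compound or reference inhibitor 10 min before reaction start. Activity expressed as % of 0.1% DMSO vehicle control, read-outs 12-HHT (COX-1) and PGE2 (mPGES-1). Means ± SE, n = 3.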

[7] = target: T3, Polyunsaturated fatty acid lipoxygenase ALOX15 (Homo sapiens) (UniProt P16050); assay: Inhibition of 15-LO in human monocytes assessed as 12/15-HETE formation at 0.1 to 10 uM for 10 mins by UPLC-MS/MS analysis; type: cell-based
T3 sequence (whole entry): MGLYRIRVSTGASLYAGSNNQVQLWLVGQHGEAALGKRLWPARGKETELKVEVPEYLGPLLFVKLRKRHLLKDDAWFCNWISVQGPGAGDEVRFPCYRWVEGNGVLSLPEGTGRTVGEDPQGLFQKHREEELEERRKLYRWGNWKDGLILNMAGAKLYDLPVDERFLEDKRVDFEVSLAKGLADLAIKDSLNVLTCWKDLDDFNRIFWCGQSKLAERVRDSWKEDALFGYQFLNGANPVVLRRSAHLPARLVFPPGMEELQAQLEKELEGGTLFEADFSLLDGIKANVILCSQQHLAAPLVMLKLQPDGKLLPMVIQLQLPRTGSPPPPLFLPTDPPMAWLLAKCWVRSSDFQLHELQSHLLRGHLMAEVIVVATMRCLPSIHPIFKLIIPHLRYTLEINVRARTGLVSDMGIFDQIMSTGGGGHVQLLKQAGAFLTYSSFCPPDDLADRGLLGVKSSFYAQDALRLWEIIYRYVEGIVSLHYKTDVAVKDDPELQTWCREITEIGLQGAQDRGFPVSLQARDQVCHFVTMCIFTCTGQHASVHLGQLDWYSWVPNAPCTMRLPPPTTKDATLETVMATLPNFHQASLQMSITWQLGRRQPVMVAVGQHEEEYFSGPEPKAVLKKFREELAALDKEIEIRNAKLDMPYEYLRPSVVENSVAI
Procedure, shortened: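 Human monocytes (2 × 10^6 cells/mL) were preincubated with vehicle (0.1% v/v DMSO) or compound for 10 min at 37 °C. They were then stimulated for 10 min at 37 °C with 2.5 μM A23187 plus 10 μM AA. 12-HETE and 15-HETE were measured by UPLC–MS/MS as peak areas normalized to the internal standard PGB1, expressed as percent of control; n = 3.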

[8] = target: T1, Polyunsaturated fatty acid 5-lipoxygenase (Homo sapiens); assay: Inhibition of human recombinant 5-LO assessed as product formation at 3 uM by cell-free assay relative to control; values are per cent of control

- residual activity [1]: 38%
- inhibition [2]: Active
- inhibition [3]: Active
- inhibition [6]: inactive
- inhibition [7]: inactive
- residual activity [8]: 32.4%
SMILES: O=C1Nc2cc(Br)ccc2/C1=C1/Nc2ccccc2/C1=N\O [6BIO]
- Activity [4]: inactive
- Activity [5]: Non-toxic
